High-throughput results (PubChem)
This is a sample that favours compounds with a hit; in the whole collection about 2.6% have one here.
SIRT5 block: SIRT5 desuccinylase inhibitors, primary screen, biochemical, fluorescence imaging, single point, set 5; NAD-dependent protein deacylase sirtuin-5, mitochondrial (Homo sapiens), Q9NXA8; Purified SirT5, succinyl-peptide AMC, trypsin-coupled fluorescence; inhibition, % at 15 µM; 330,000 tested, 1.1% active; AID 652115, 2013; in the data active = inhibition above about 15%
NSD2 HMT inh: NSD2 histone methyltransferase inhibitors, primary screen, biochemical, AlphaScreen, single concentration, set 2. Histone-lysine N-methyltransferase NSD2 (Homo sapiens), O96028. NSD2 peptide methylation, 120 min. inhibition, % at 12.5 µM. 310,000 tested, 0.54% active; in the data active = inhibition above about 50%
UCH37 DUB inh: inhibitors of human UCH37 deubiquitinase, primary screen, biochemical, Ub-AMC cleavage, fluorescence | Ubiquitin carboxyl-terminal hydrolase isozyme L5 (Homo sapiens), Q9Y5K5 | purified proteasome/UCH37 | inhibition, % (concentration not given with the values) | 330,000 tested, 0.33% active;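 active = mean inhibition over replicate wells above about 20%, limit read from the data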;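 note: 0% = compound-free wells with enzyme and 100% = wells lacking proteasome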
Target sequence (Q9Y5K5 whole entry, looked up): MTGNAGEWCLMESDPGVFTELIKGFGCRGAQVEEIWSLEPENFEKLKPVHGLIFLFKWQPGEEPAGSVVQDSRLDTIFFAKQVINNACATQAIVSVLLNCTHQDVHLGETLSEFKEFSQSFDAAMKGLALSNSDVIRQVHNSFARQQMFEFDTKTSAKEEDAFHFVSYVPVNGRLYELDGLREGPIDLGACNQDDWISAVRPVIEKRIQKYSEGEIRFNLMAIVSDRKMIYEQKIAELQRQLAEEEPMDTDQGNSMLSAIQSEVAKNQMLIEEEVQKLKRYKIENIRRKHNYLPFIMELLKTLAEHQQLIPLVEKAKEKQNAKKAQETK
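Schedule: 30 min plus 25 min, room temperature / Material: human UCH37 within purified proteasomes / Technique: AMC fluorescence intensity at 355/460 nm / Buffer or medium: pH 7.4 Tris-HCl (50 mM) with ovalbumin, ATP-MgCl2, DTT / Controls: wells without proteasome as full block, compound-free enzyme plus substrate as uninhibited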
FGF22 binding: binders of human FGF22 protein, primary screen, FGF22 synaptogenesis inhibitor project, biophysical, thermal shift, single point | recombinant FGF22 thermal shift, SYPRO orange fluorescence; percent of sucrose octasulfate shift, DMSO zero | activity (Tm shift, normalised), % at 9.99 µM | 340,000 tested, 1.5% active | AID 651658, 2012;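 active = mean Tm shift, scaled 0 neutral to 100 positive control, at about 1.3% or above, every replicate too, limit read from the data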
CASP6 VEID inh: human caspase-6 inhibitors, primary screen, biochemical, VEID-R110 fluorescence, single point, set 2; P55212; purified caspase-6, Z-VEID-R110 cleavage fluorescence; 350,000 tested, 0.53% active; inhibition, % at 12.5 µM; AID 686996, 2013;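 active = mean inhibition across replicates at least about 35%, with every replicate also reaching that limit, limit read from the data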;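 note: 0% = median of neutral control wells and 100% = no fluorescence left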
Target sequence (P55212 24-179 limits assumed): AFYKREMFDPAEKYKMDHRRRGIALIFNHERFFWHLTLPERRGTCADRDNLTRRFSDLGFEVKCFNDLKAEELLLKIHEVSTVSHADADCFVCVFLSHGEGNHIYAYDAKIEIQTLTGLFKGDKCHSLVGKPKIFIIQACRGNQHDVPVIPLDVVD
Target sequence (P55212 194-293 limits assumed): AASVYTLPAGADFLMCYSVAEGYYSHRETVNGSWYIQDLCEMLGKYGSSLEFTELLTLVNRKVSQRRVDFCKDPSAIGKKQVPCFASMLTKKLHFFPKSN
* hit, by the source's call; . = no result given; ! = not active in a repeat.

SMILES	SIRT5 block	NSD2 HMT inh	UCH37 DUB inh	FGF22 binding	CASP6 VEID inh
C=CCN1C(=O)/C(=C/c2ccc(OC(C)=O)c(OCC)c2[N+](=O)[O-])SC1=S	-0.4	13.0	41.6*	0.1	-1.0
O=C(c1cc([N+](=O)[O-])ccc1N1CCCC1)N1CCCC1	15.8*	-0.3	15.1	0.1	4.5
COc1ccc(CN(C(=O)Cn2nnc(-c3ccc(C)o3)n2)C(C(=O)NCC2CCCO2)c2ccco2)cc1 (configuration not stated)	112.2*	.	1.0	0.0	3.4
CCNC(=O)[C@@H]1[C@@H](CO)[C@@H]2Cn3c(ccc(/C=C/c4ccccc4)c3=O)[C@H]1N2C(=O)C1CCCC1	-78.1	.	.	.	-0.1
CNC(=O)CSc1nnc(-c2ccc3c(c2)OCO3)n1C	-8.0	-1.4	0.6	43.3*	-5.3
CCNS(=O)(=O)c1ccc(NC(=S)NCC2CCCO2)cc1 (configuration not stated)	-1.1	1.5	-0.7	43.2*	0.9
Cc1ccc(Nc2nc(N)c3ccccc3n2)cc1Cl	-1.3	-1.6	-22.9	2.2*	2.9
Cc1ccc(-c2csc(NC(=O)/C=C/c3ccco3)c2C(=O)O)cc1	6.9	4.0	16.0	0.0	75.4*
CC1(C)CC(NC(=O)CCc2nnc(CCCCc3ccccc3)o2)CCO1 (configuration not stated)	-1.7	-0.4	6.6	-0.4	-0.3
CCCCc1c(-c2cccc(Br)c2)ncn1CCc1ccccc1OC	5.7	.	.	34.6*	-0.6
CC(=O)c1c(C)[nH]c(C(=O)Nc2cc(F)ccc2C)c1C	4.5	3.0	-2.3	43.1*	1.5
C[C@@H]1CN([C@H](C)CO)C(=O)c2cccc(NS(=O)(=O)c3ccc(Cl)cc3)c2O[C@H]1CN(C)S(=O)(=O)c1ccccc1	2.4	.	.	-0.7	.
O=C(Nc1ccc(Cl)c(Cl)c1)N[C@@H]1CC[C@H](CCn2cc(C3CC3)nn2)O[C@H]1CO	27.3*	.	.	0.1	-2.3
COc1ccc(S(=O)(=O)Nc2ccc3c(c2)C(=O)N([C@H](C)CO)C[C@@H](C)[C@H](CN(C)S(=O)(=O)c2ccc(C)cc2)OCCCC[C@@H](C)O3)cc1	13.4	.	.	-0.1	-4.1
COc1ccc(S(=O)(=O)Nc2ccc3c(c2)C(=O)N([C@@H](C)CO)C[C@@H](C)[C@H](CN(C)Cc2ccc(Oc4ccccc4)cc2)O3)cc1	24.7*	.	.	-0.5	0.5
COc1cc(/C=C2\C(=N)N3N=C(S(C)(=O)=O)SC3=NC2=O)ccc1OS(=O)(=O)c1ccccc1	.	22.0	.	.	.
O=c1[nH]c(=O)c2cc([N+](=O)[O-])cc([N+](=O)[O-])c2[nH]1	.	0.8	10.9	43.1*	4.4
COc1ccc(S(=O)(=O)Nc2ccc3c(c2)C(=O)N([C@H](C)CO)C[C@@H](C)[C@@H](CN(C)S(=O)(=O)c2ccc(Cl)cc2)O3)cc1	19.5*	.	3.6	0.1	2.1
CC1CCCC(NC(=O)COC(=O)c2ccccc2[N+](=O)[O-])C1C (configuration not stated)	-1.5	-0.4	1.6	43.7*	-0.3
COc1ccccc1C(=O)COC(=O)CN1C(=O)NC2(CCCC2)C1=O	0.6	-0.4	0.3	-0.4	2.2
CN1CCN(CC(=O)Nc2ccc(Cl)cc2Cl)CC1	-1.9	-0.9	-1.3	0.6	43.2*
C[C@H](CO)N1C[C@H](C)[C@H](CN(C)C(=O)Nc2ccc(C(F)(F)F)cc2)Oc2ncc(-c3ccc(C#N)cc3)cc2C1=O	7.8	.	.	-0.4	-2.6
CC/C(=C\C1CCCCC1)C(NP(=O)(c1ccccc1)c1ccccc1)c1ccccc1 (configuration not stated)	21.7*	.	.	0.0	-1.9
C[C@H](CO)N1C[C@H](C)[C@@H](CN(C)Cc2ccncc2)Oc2ccc(NC(=O)CCCN(C)C)cc2C1=O	-2.4	.	.	-0.6	.
Cc1cc(C(=O)NCC2CCCCC2)ccc1[N+](=O)[O-]	22.0*	7.8	0.3	42.2	-1.7
SMILES	SIRT5 block	NSD2 HMT inh	UCH37 DUB inh	FGF22 binding	CASP6 VEID inh
COc1ccc(S(=O)(=O)N(C)C[C@@H]2OCCCC[C@@H](C)Oc3ccc(NS(=O)(=O)c4ccc(Cl)cc4)cc3C(=O)N([C@H](C)CO)C[C@@H]2C)cc1	16.4*	.	.	-0.2	-0.4
CCCN1C[C@@H](C)[C@H](OC)CN(C)C(=O)c2cc(NC(=O)c3ccc(F)cc3)ccc2OC[C@@H]1C	4.0	.	.	-0.2	2.3
CCN(CC)c1ccc(/C=C/c2ccc3ccc(OC)cc3[n+]2CC)cc1	-0.2	75.5*	3.7	-0.1	2.0
Fc1ccc(C(CNC(=S)NC2CCCCC2)N2CCOCC2)cc1 (configuration not stated)	-21.1	0.0	0.3	43.1*	-3.8
COc1ccc(S(=O)(=O)Nc2ccc3c(c2)CC(=O)N([C@@H](C)CO)C[C@H](C)[C@H](CN(C)Cc2ccc(Oc4ccccc4)cc2)O3)cc1	17.1*	.	.	0.1	.
O=C(Nc1ccccc1)N1CC(=O)N2[C@H](C1)[C@H](c1ccc(C#CC3CCCCC3)cc1)[C@@H]2CO	-1.6	.	.	.	0.2
COC(=O)N/N=C/c1ccc(-c2ccccc2Cl)o1	0.0	-1.4	.	0.1	-4.1
COc1cccc(-c2ccc3n(c2=O)C[C@@H]2[C@@H](CO)[C@H](C(=O)NCC4CC4)[C@H]3N2S(C)(=O)=O)c1	-32.2	.	.	-0.2	1.1
CCOC(=O)c1cc(CC)sc1NC(=O)CCC(=O)O	.	.	0.8	.	.
C[C@@H]1CN([C@H](C)CO)C(=O)c2cc(C#CCN(C)C)cnc2O[C@H]1CN(C)C(=O)c1cnccn1	-2.2	.	.	0.0	-0.8
CCNC(=O)C[C@H]1CC[C@@H]2[C@@H](COc3ccc(NC(=O)Cc4ccccc4)cc3C(=O)N2C)O1	-7.4	.	.	0.0	1.1
O=C(CNC(=O)c1ccccc1Br)N/N=C/c1ccccc1O	0.1	-5.6	.	43.5*	-2.4
Cc1nn(C)c2c1NC(=O)CS2	.	.	.	43.0*	2.0
O=C(O)c1cc(-c2ccc(C=NNc3ccc(Cl)cc3)o2)ccc1Cl	.	.	-72.8	.	.
O=C(O)/C=C/C(=O)Nc1ccc(C2(c3ccc(NC(=O)/C=C/C(=O)O)cc3)c3ccccc3-c3ccccc32)cc1	15.7*	6.5	-0.1	.	46.7*
C[C@H](CO)N1C[C@H](C)[C@@H](CN(C)C)OCCCC[C@H](C)Oc2ccc(NS(=O)(=O)c3cccs3)cc2C1=O	-2.0	.	.	0.2	0.7
O=C1CS/C(=N\N=C\c2ccco2)N1c1ccccc1	-5.2	2.4	.	-0.1	57.3*
CCOc1cc(/C=C/c2cccc[n+]2C)ccc1OCC(=O)Nc1ccc(C)cc1	2.5	12.1	-19.8	-0.2	.
C[C@H]1CN([C@@H](C)CO)C(=O)c2cc(NC(=O)C3CCCCC3)ccc2O[C@@H]1CN(C)C(=O)Nc1ccccc1	-2.1	.	.	0.1	1.2
COC(=O)c1c(C)[nH]c(O)c1C=Nc1ccc(C(C)C)cc1	.	1.9	.	.	.
O=C(O)c1ccccc1/C=N/NC(=O)c1cc(-c2ccco2)nc2ccccc12	18.7*	28.1	.	0.2	61.5*
Cc1ccc2nc(N(CCCN(C)C)C(=O)c3ccco3)sc2c1	-3.9	6.4	4.0	-0.1	-8.1
